OX1R antag-1 = OX1R (HCRTR1) antagonists, primary screen, fluorescence, CHO/OX1R cells, Fluo-8 calcium, orexin A. Orexin/Hypocretin receptor type 1 (Homo sapiens), O43613. Fluo-8 calcium fluorescence. inhibition, % at 5 µM. 330,000 compounds, 0.43% hits;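 active means inhibition above its plate's threshold, mean inhibition of all tested compounds on the plate plus 3 SD, cut at about 37% in these data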;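 further: 0% = orexin A challenge wells and 100% = SB-334867-A antagonist wells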
GPR7 antagonist = GPR7 receptor antagonists, primary screen, cell-based, fluorescence, single concentration. 290,000 compounds, 1.1% hits. inhibition, % at 4.4 µM. GPR7-expressing cells, fluorescence antagonist assay; in the data active means inhibition above about 16%, passing the limit was not always enough;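 further: cells stimulated with the agonist NPW; 0% = agonist with vehicle and 100% = vehicle without agonist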
OX1R antag-2 = antagonists of human orexin 1 receptor (OX1R); inhibition, % at 6.6 µM; OX1R-expressing cells, FRET antagonist read-out; 330,000 compounds, 1.8% hits; Orexin/Hypocretin receptor type 1 (Homo sapiens), O43613; AID 485270, 2010; in the data active means inhibition mostly above about 38%, no sharp cut-off; inactive means mostly below about 40%;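 further: 0% = agonist challenge alone and 100% = reference antagonist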
EP2 mod = EP2 receptor modulators, cAMP readout, primary screen, cell-based, HTRF cAMP, PGE2 stimulation | Prostaglandin E2 receptor EP2 subtype (Homo sapiens), P43116 | EP2-expressing cells, cAMP HTRF FRET, PGE2 co-stimulation | induction, % at 25 µM | 260,000 compounds, 0.83% hits;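 active means compounds whose cAMP rise, as percent of the full-agonist control response, exceeds 60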;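 further: rat C6 glioma line stably carrying human EP2 under a CMV promoter; the protocol text gives 20 µM as final concentration; 100% = response of wells given 1 µM PGE2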
Target sequence (P43116 whole entry, looked up): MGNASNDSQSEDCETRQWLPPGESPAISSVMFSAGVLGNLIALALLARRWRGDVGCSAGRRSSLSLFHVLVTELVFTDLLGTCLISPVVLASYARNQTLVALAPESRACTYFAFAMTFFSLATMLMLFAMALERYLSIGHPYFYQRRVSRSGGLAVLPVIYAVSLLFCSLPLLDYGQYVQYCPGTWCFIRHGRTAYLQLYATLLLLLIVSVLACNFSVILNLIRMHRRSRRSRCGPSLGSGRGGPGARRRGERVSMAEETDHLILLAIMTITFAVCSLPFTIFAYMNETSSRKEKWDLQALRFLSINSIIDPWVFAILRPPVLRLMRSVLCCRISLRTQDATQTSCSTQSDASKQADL
PGE2 EP2 inh = human EP2 receptor antagonists, primary screen, TR-FRET cAMP, C6 glioma cells; inhibition, % at 25 µM; Prostaglandin E2 receptor EP2 subtype (Homo sapiens), P43116; C6 glioma cells expressing human EP2; cells stimulated with saturating PGE2; 260,000 compounds, 0.52% hits;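 active means percent inhibition above 40 after rounding to a whole number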;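 further: rat C6 glioma host cells with rolipram phosphodiesterase inhibitor present; the protocol text gives 20 µM as final concentration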
CHO parental Ca = ATP-evoked calcium signal inhibitors, parental CHO, primary screen, counter-screen for OX1R antagonist project, cell-based, fluorescence, Fluo-8 calcium dye; parental CHO-K1, ATP-induced calcium, Fluo-8 fluorescence; inhibition, % at 5.6 µM; 330,000 compounds, 0.63% hits; AID 463079, 2010;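 active means inhibition above that plate's mean sample inhibition plus 3 SD, cut at about 26% in these data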;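 further: 0% = ATP-challenged DMSO wells and 100% = DMSO wells without ATP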
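Assay system – parental CHO cells · Reagent – ATP stimulus · Detection – intracellular calcium via Fluo-8 no-wash fluorescent dye · Evaluation – percent inhibition of ATP-evoked calcium rise, normalized to controls · Controls – ATP wells versus no-ATP DMSO wells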
The depositor's hits bear a star; · = not tested or not shown. A selection: hits, their analogues and other compounds. The true share with any hit is near 3.7%.

SMILES	OX1R antag-1	GPR7 antagonist	OX1R antag-2	EP2 mod	PGE2 EP2 inh	CHO parental Ca
CCCNC(=O)c1nnsc1S(=O)c1ccc(Cl)cc1 (centres undefined)	·	16	·	-74	69*	·
O=C(CN1C(=O)/C(=C\c2ccccc2Br)Oc2ccccc21)NCCCN1CCOCC1	19	-5	49*	·	·	-24
CCOC(=O)c1cnc2ccc(OC)cc2c1NCCc1ccc(OC)c(OC)c1	-12	-6	21	13	6	-16
CN(C)C1(CN=Cc2cc(Cl)cc([N+](=O)[O-])c2O)CCCCC1	-12	-9	43*	·	·	-8
O=C(CCCN1C(=O)/C(=C/c2ccccc2)SC1=S)N1CCOCC1	-11	-3	20	·	·	-8
COc1ccc(-n2c(=S)[nH]c3cc(C(=O)NCc4ccc(F)cc4)ccc3c2=O)c(OC)c1	8	7	10	·	·	-7
Cc1ccccc1Nc1ccc2nonc2c1[N+](=O)[O-]	·	-5	·	·	·	·
CC(C)N1CCN(c2ccncc2S(=O)(=O)N2CCCCC2)CC1	·	·	·	1	41*	·
CCOc1ccccc1OCC(=O)OCC(=O)c1c(N)n(CC(C)C)c(=O)n(C)c1=O	35	·	15	·	·	2
CC(NS(=O)(=O)c1ccc2c(c1)C(=O)c1cc(S(=O)(=O)NC(C)C(=O)O)ccc1-2)C(=O)O (centres undefined)	-5	-12	60*	·	·	1
CCN(CC)S(=O)(=O)c1ccc(Cl)c(NC(=S)NC(=O)C2CCCC2)c1	67*	·	9	·	·	44*
COc1ccc(Cl)cc1NC(=O)CN(C)C(=O)c1sccc1-c1ccccc1	36	·	39*	·	·	-2
CC(C)(Oc1ccc(Cl)cc1)C(=O)NC1CCN(Cc2ccccc2)CC1	-28	·	19	·	·	-9
O=S(=O)(c1cccs1)N1CCc2ccccc21	-24	4	8	-5	14	-24
Nc1c(C(=O)CSc2nnc(N3CCOCC3)n2-c2cccc(F)c2)c(=O)[nH]c(=O)n1C1CC1	2	·	-1	·	·	-10
COc1ccc(-c2nc(CS(=O)CC(=O)NCCN3CCCCCC3)c(C)o2)cc1OC (centres undefined)	-15	-2	0	·	·	-12
CC(C)(C)c1ccc(C(=O)Nc2cccc3ncccc23)cc1	-12	0	21	·	·	-3
O=C(NCc1cccnc1)/C(=C/c1ccc(-c2cccc(Cl)c2)o1)S(=O)(=O)c1ccccc1	-5	21	26	-2	16	-15
CCN1C(=O)c2ccccc2Sc2ccc(C(=O)NCCCN3CCOCC3)cc21	-29	-10	20	7	3	-5
CC(=O)c1ccc(N2CCN(c3ccccc3O)CC2)c([N+](=O)[O-])c1	63*	10	79*	·	·	44*
CCS(=O)c1ccccc1C(=O)OCC(=O)Nc1ccc2ccccc2c1 (centres undefined)	-11	·	9	·	·	39*
CC1=NN(C(=O)c2ccncc2)C(=O)[C@@H]1N=Nc1ccc2ccccc2c1	·	·	·	-21	58*	·
COc1ccc2oc3ccc(OC)cc3c(=O)c2c1	-28	0	62*	-50	0	-5
Brc1cccc(-c2n[nH]c(-c3ccccc3)n2)c1	63*	8	71*	-37	·	97*
COC(=O)c1cc2sccc2n1Cc1nc(-c2ccc(Cl)cc2)oc1C	-5	1	7	27	7	1
SMILES	OX1R antag-1	GPR7 antagonist	OX1R antag-2	EP2 mod	PGE2 EP2 inh	CHO parental Ca
O=C(NC1CC1)c1sc2cc([N+](=O)[O-])ccc2c1Cl	-4	-8	69*	-33	14	1
Cc1cccc(OCC(O)Cn2c(-n3nc(C)cc3C)nc3c2c(=O)[nH]c(=O)n3C)c1 (centres undefined)	-20	-13	15	-6	14	-13
CC(C)c1nc(C#N)c(N2CCOCC2)o1	0	16	12	15	11	-9
COc1ccc(-c2cc([C@H](O)[C@@H]3CCCCN3)c3ccccc3n2)cc1	·	·	·	-23	50*	·
CN1/C(=C\P(=O)(N(C)C)N(C)C)C(C)(C)c2ccccc21	77*	14	25	-9	9	45*
O=c1[nH]n(-c2ccc(Cl)cc2)c(=O)c(Cl)c1Cl	-9	-10	23	7	8	-2
CCC(CC)C(=O)Nc1cccc(C(=O)Nc2ccc(S(=O)(=O)Nc3ccc(C)cc3)cc2)c1	55*	-4	54*	-7	9	10
Cc1cc(-c2cnc(C)nc2C2CCN(C(=O)C(C)C)CC2)on1	·	·	·	-3	·	·
CC(=O)OCCNc1cc(SCc2ccco2)c2nonc2c1[N+](=O)[O-]	-6	-8	46	-77	-4	-1
CCN(CC)c1ccc(/C=C/c2cc(-c3ccccc3)c3ccccc3n2)cc1	5	2	6	-22	10	38*
O=C1C=CC(=O)c2c(O)c(Cl)c(Cl)c(O)c21	·	·	·	-20	129*	·
Cc1cccc(Cn2c(=S)[nH]c3c2c(=O)n(C)c(=O)n3C)c1	·	·	·	59	12	·
CC1CC(=O)c2c(cc3c(-c4c(O)cc(O)c5c(O)c6c(cc45)OC(C)CC6=O)c(O)cc(O)c3c2O)O1 (centres undefined)	7	2	12	-17	77*	2
CC(C)(C)c1ccc(C(=O)NN2CCOCC2)cc1	-2	-8	4	·	·	4
CCC(OC(=O)CN1C(=O)C(=O)c2ccccc21)C(=O)Nc1ccc(S(N)(=O)=O)cc1 (centres undefined)	-26	-15	50*	-1	9	-12
COc1ccc(/C=C2\CCCc3c2nc2ccccc2c3C(=O)O)cc1OC	7	5	63*	-12	8	3
COCCNC(=O)c1cc2c(=O)n3cccc(C)c3nc2n(Cc2ccncc2)c1=N	-21	-16	49*	10	8	-9
N#Cc1nc(COc2ccccc2)oc1N1CCCCC1	-17	0	18	8	10	-11
CCN1CCc2c(sc(NC(=O)Cc3ccccc3)c2C(N)=O)C1	-6	-1	1	·	·	1
